The structures appear in SMILES notation. Activity calls are given as the source filed them. The rule behind the calls is not given here. Bounds are passed on as bounds.

Test [1] deals with Rattus norvegicus. In words: Behavioral activity in Wistar rat assessed as reduction of 8-OH-DPAT-induced lower lip retraction at 10 to 20 mg/kg, ip administered 45 mins before 8-OH-DPAT challenge.
In test [2] the target is T1, 5-hydroxytryptamine receptor 1A (Rattus norvegicus, UniProt P19327).
T1 sequence (P19327 whole entry): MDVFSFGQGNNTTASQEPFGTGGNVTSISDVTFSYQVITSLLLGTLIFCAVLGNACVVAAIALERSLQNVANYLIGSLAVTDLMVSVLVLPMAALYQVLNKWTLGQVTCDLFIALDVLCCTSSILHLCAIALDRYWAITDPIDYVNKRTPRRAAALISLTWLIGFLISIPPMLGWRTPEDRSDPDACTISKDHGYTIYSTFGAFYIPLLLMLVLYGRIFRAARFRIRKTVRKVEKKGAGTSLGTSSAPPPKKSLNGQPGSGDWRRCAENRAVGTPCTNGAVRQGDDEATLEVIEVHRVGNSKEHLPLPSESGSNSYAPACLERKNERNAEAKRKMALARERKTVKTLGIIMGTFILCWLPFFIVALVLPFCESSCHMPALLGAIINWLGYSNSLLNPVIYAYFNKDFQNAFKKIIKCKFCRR
In words: Displacement of [3H]8-OH-DPAT from 5HT1A receptor in rat cerebral cortex after 15 mins by liquid scintillation counting. In kind it is tissue-based.

Another test concerns the target D(2) dopamine receptor (Rattus norvegicus, UniProt P61169). In words: Displacement of [3H]spiperone from dopamine D2 receptor in rat striatum membrane after 30 mins by liquid scintillation counting. In kind it is cell membranes. In outline:
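Rat striatum homogenised in 50 mM potassium phosphate pH 7.4 and spun twice at 20000 × g. Membranes (3 mg wet weight) incubated with 1 nM [3H]-spiperone and test agent in 0.5 ml for 30 min at 37 °C. Nonspecific binding with (+)butaclamol. GF/B filtration, two washes with ice-cold buffer, scintillation counting; Ki from ≥3 experiments, 10 concentrations in triplicate.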
In general terms: Loss of bound radioactivity is the signal in a displacement assay; it reports binding, not function.

For test [3], the target named is 5-hydroxytryptamine receptor 2A (Rattus norvegicus, UniProt P14842). In words: Displacement of [3H]ketanserin from 5HT2A receptor in rat cerebral cortex after 20 mins by liquid scintillation counting. It counts as tissue-based. Summed up: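 Rat cerebral cortex homogenised in 50 mM Tris-HCl pH 7.7, spun at 32000 × g, preincubated 10 min at 37 °C, resuspended in 50 volumes. Incubated with 0.6 nM [3H]-ketanserin and test agent (10^-10 to 10^-4 M) at 37 °C for 20 min; mianserin as displacer. GF/B filtration, scintillation counting; Ki from ≥3 experiments, 10 concentrations in triplicate.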
Sequence of 5-hydroxytryptamine receptor 2A (P14842 whole entry): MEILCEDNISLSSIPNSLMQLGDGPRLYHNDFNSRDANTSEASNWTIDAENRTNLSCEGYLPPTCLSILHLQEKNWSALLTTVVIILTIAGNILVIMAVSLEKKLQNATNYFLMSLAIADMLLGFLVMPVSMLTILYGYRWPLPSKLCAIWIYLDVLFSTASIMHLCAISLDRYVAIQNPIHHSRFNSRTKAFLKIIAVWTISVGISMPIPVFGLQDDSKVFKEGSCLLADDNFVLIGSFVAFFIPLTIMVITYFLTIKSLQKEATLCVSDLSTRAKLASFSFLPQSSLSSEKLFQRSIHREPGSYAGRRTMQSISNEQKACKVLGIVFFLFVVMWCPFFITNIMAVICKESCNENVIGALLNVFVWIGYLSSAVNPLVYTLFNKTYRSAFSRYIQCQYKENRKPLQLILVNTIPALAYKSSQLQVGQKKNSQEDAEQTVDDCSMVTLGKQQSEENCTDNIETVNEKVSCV

The subject of test [4] is Rattus norvegicus. In words: Behavioral activity in Wistar rat assessed as induction of lower lip retraction at 10 to 20 mg/kg, ip. In kind it is functional, organism-based. Summed up: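 Male Wistar rats (290–310 g); agent ip in 1% Tween 80 at 2 ml/kg. Rats housed singly in cages and scored 15, 30 and 45 min after dosing: 0 = lower incisors not visible, 0.5 = partly, 1 = fully visible. Maximum total score 3 per rat.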

The subject of test [5] is Mus musculus. In words: Agonist activity at 5HT1A receptor in Swiss albino mouse assessed as decrease in rectal temperature at 5 mg/kg, ip after 30 mins. In kind it is functional, organism-based. Details: dose 5 mg/kg. In outline: (§1)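 Male Albino Swiss mice (24–28 g), free food and water, room at 20 ± 1 °C; test agent suspended in 1% aqueous Tween 80, given ip at 10 ml/kg. Rectal temperature read with a thermometer at 30, 60, 90 and 120 min after dosing. Result expressed as Δt from basal temperature taken at the start; six to ten animals per group, each used once.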

Test [6] has as its system Mus musculus. In words: Agonist activity at 5HT1A receptor in Swiss albino mouse assessed as decrease in rectal temperature at 5 mg/kg, ip after 90 mins. It counts as functional, organism-based. Details: dose 5 mg/kg. Summed up:
as §1

Test [7] has as its system Mus musculus. The test can be described thus: Agonist activity at 5HT1A receptor in Swiss albino mouse assessed as decrease in rectal temperature at 10 mg/kg, ip after 60 mins in presence of WAY 100635 administered 15 mins before drug challenge. In kind it is functional, organism-based. Details: dose 10 mg/kg. Summed up:
(§2)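 Male Albino Swiss mice (24–28 g). WAY 100635 (0.1 mg/kg, sc, in distilled water) given 15 min before test agent (ip, suspended in 1% Tween 80, 10 ml/kg). Rectal temperature recorded 30 and 60 min after test agent injection. Expressed as Δt versus basal temperature at the start of the experiment.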

Test [8] has as its system Mus musculus. The test can be described thus: Agonist activity at 5HT1A receptor in Swiss albino mouse assessed as decrease in rectal temperature at 10 mg/kg, ip after 30 mins in presence of WAY 100635 administered 15 mins before drug challenge. In kind it is functional, organism-based. Details: dose 10 mg/kg. Summed up:
as §2

Test [9] has as its system Mus musculus. The test can be described thus: Agonist activity at 5HT1A receptor in Swiss albino mouse assessed as decrease in rectal temperature at 5 mg/kg, ip after 60 mins. It counts as functional, organism-based. Details: dose 5 mg/kg. Summed up:
as §1

Test [10] concerns Mus musculus. In words: Agonist activity at 5HT1A receptor in Swiss albino mouse assessed as decrease in rectal temperature at 10 mg/kg, ip after 120 mins. It counts as functional, organism-based. Details: dose 10 mg/kg. In outline: as §1
In test [11] the test system is Mus musculus. In words: Agonist activity at 5HT1A receptor in Swiss albino mouse assessed as decrease in rectal temperature at 10 mg/kg, ip after 30 mins. It counts as functional, organism-based. Details: dose 10 mg/kg. Summed up: as §1
The test system of test [12] is Mus musculus. In words: Agonist activity at 5HT1A receptor in ip dosed Swiss albino mouse assessed as decrease in rectal temperature. It counts as functional, organism-based. Summed up: as §1
Test [13] concerns Mus musculus. In words: Agonist activity at 5HT1A receptor in Swiss albino mouse assessed as decrease in rectal temperature at 10 mg/kg, ip after 90 mins. In kind it is functional, organism-based. Details: dose 10 mg/kg. Summed up: as §1
Test [14] concerns Mus musculus. In words: Agonist activity at 5HT1A receptor in Swiss albino mouse assessed as decrease in rectal temperature at 10 mg/kg, ip after 60 mins. It counts as functional, organism-based. Set-up: dose 10 mg/kg. In outline: as §1
For test [15], the system named is Mus musculus. In words: Agonist activity at 5HT1A receptor in Swiss albino mouse assessed as decrease in rectal temperature at 5 mg/kg, ip after 120 mins. Details: dose 5 mg/kg. In kind it is functional, organism-based. Summed up:
as §1

Sequence of D(2) dopamine receptor (P61169 whole entry): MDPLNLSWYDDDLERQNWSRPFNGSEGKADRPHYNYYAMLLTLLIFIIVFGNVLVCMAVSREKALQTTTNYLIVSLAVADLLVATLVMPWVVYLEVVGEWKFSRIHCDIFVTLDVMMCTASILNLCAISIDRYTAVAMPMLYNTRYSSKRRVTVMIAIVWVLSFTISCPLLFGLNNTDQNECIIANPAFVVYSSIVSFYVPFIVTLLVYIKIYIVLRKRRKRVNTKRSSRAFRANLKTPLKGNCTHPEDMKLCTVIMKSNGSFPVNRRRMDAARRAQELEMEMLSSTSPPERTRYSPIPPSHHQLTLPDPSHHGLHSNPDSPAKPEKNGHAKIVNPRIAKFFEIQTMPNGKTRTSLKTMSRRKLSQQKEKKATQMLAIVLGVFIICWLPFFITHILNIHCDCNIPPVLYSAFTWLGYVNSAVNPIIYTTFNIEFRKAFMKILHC

On to `COc1ccccc1N1CCN(CCN(C(=O)C2CCCCC2)c2ccccn2)CC1`, for which the result in the test with Rattus norvegicus [1] was Active.
Consider `Cn1c(=O)c2c(nc3n(CCCN4CCN(c5ccccc5)CC4)c(-c4ccccc4)cn23)n(C)c1=O`, for which the Ki in test [2] is 96.5 nM; at D(2) dopamine receptor, above 1000 nM; in [3] it was 813 nM.
In test [2], `Cn1c(=O)c2c(nc3n2CC(C(=O)NCCN2CCN(c4cccc(Cl)c4)CC2)N3)n(C)c1=O` (stereo not given) yielded a Ki above 1000 nM.
As for `Cc1cn2c3c(=O)n(C)c(=O)n(C)c3nc2n1CCCN1CCN(c2cccc(Cl)c2)CC1`, in the test with Rattus norvegicus [4], the result was inactive. Moreover, the deltaT in the test on Mus musculus [5] is -0.5 °C; in the test on Mus musculus [6], -0.5 °C; in the test with Mus musculus [7], -0.5 °C; in the test on Mus musculus [8], -0.9 °C; with Mus musculus [9] it was -0.4 °C; with Mus musculus [10] it was -0.1 °C. Besides, the deltaT in the test with Mus musculus [11] is -1 °C; in the test on Mus musculus [13], -0.8 °C; in the test on Mus musculus [14], -0.7 °C; with Mus musculus [15], -0.1 °C. The results for the Ki (in test [2]; at D(2) dopamine receptor; in test [3]) were 17.1 nM, 767 nM and 403 nM, respectively. Besides, in the test on Mus musculus [12], the Activity result was “Dose-dependent effect”.
For the molecule `Cn1c(=O)c2c(nc3n(CCCN4CCN(c5cccc(Cl)c5)CC4)c(-c4ccccc4)cn23)n(C)c1=O`, in test [3], the Ki is above 1000 nM.
For the molecule `Cc1cn2c3c(=O)n(C)c(=O)n(C)c3nc2n1CCCN1CCN(c2ccccc2)CC1`, the values for the Ki (in test [2]; at D(2) dopamine receptor; in [3]) were 76.4 nM, above 1000 nM and above 1000 nM, respectively.
Molecule `COc1ccccc1N1CCN(CCNC(=O)C2Cn3c(nc4c3c(=O)n(C)c(=O)n4C)N2)CC1` (stereo not given) returned a Ki in [2] above 1000 nM.

Broadly, the Ki is the equilibrium dissociation constant of an inhibitor or competing ligand from its target. Lower therefore signals higher affinity.

These data come from ChEMBL document CHEMBL1155976, “Synthesis and preliminary pharmacological evaluation of imidazo[2,1-f]purine-2,4-dione derivatives” (Eur J Med Chem, 2009).
